One experiment has as its target T1, Estrogen receptor (Homo sapiens, UniProt P03372).
T1 sequence (P03372 whole entry): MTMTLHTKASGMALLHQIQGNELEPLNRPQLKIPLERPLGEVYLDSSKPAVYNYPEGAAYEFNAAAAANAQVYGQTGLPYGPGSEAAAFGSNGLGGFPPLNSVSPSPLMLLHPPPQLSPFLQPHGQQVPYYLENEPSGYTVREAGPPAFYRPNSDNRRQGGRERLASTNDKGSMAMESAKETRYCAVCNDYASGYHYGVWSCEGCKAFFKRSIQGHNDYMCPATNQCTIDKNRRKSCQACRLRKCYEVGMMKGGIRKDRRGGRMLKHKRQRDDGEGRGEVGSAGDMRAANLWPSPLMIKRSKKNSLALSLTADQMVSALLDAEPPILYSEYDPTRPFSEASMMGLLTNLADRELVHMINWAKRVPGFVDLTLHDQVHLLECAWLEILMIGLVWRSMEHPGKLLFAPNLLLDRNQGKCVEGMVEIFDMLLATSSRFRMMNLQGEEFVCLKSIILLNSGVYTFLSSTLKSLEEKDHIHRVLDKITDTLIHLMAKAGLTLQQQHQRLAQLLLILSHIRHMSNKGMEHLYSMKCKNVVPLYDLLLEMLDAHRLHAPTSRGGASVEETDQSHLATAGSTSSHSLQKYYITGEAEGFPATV
Put plainly: Displacement of Fluormone ES2 Green from full-length untagged human ERalpha expressed in insect cells after 2 hrs by fluorescence polarization assay. For orientation: Fluorescence polarisation rises when a labelled molecule tumbles more slowly, as on binding a larger partner.

Experiment [1] deals with T2, Estrogen receptor (Homo sapiens) (UniProt P03372).
T2 sequence (whole entry): T1 sequence (P03372 whole entry)
Put plainly: Downregulation of ERalpha expression in human MCF7 cells at 10 uM after 6 hrs by Western blot method relative to beta-actin. The class given is cell-based. In a few lines:
(§1)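 MCF-7 cells kept in DMEM with 10% FBS, kanamycin and 10 μg/mL insulin, then exposed to compounds for 6 h. Lysates made in SDS buffer (0.1 M Tris-HCl pH 8.0, 10% glycerol, 1% SDS), boiled, BCA-normalized and run on SDS-PAGE. Blots probed with anti-ERα, AR, AhR or VDR and β-actin or lamin B. Chemiluminescence quantified as target/loading-protein ratio; means ± S.E., n=3.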
A general note: A western blot detects proteins with antibodies after separation by electrophoresis.

Experiment [2] concerns the target T2, Estrogen receptor (Homo sapiens). The experiment can be described thus: Downregulation of ERalpha expression in human MCF7 cells at 1 uM after 6 hrs by Western blot method relative to beta-actin. The class given is cell-based. A digest of the protocol:
as §1

Experiment [3] shares this target. The experiment can be described thus: Downregulation of ERalpha expression in human MCF7 cells at 3 uM after 6 hrs by Western blot method relative to beta-actin. The class given is cell-based. A digest of the protocol: as §1
Experiment [4] shares this target. The experiment can be described thus: Displacement of Fluormone ES2 Green from full-length untagged human ERalpha expressed in insect cells at 1 uM after 2 hrs by fluorescence polarization assay. A digest of the protocol:
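Competitive fluorescence polarization binding to ERα run with a commercial kit per manufacturer's instructions. Compounds taken from 10 mM DMSO stock. mP read at 470 nm excitation and 535 nm emission. Fraction bound correlated with mP and plotted against competitor concentration.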

For experiment [5] the target is unchanged. Put plainly: Antagonist activity at GAL4-fused human ERalpha LBD expressed in HEK293 cells assessed as inhibition of 17beta-estradiol-induced transcriptional activation at 10 uM after 16 to 20 hrs by luciferase reporter gene assay relative to control. The class given is cell-based. In a few lines: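 HEK293 cells grown in phenol red-free DMEM with 10% FBS at 37 °C, 5% CO2. Calcium phosphate co-transfection with GAL4-hERα LBD plasmid, MH100x4-tk-luciferase reporter and β-galactosidase normalization plasmid. Compounds added 8 h post-transfection with 0.3 nM 17β-estradiol; harvested 16–20 h later. Luciferase normalized to β-galactosidase; means of triplicate assays.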

Active and inactive are the calls of the source. No cut-off for these calls is given here.

As to `CCCCOc1ccc(C(CCC)(CCC)c2ccc(O)c(C)c2)cc1C`, at Estrogen receptor, the IC50 came to 0.087 µM. Besides, the Activity in experiment [1] stood at 68%; in experiment [2], 84%; in experiment [3], 82%.

As for `CCCCCCNCCOc1ccc(C(CCC)(CCC)c2ccc(O)c(C)c2)cc1C`, the IC50 on Estrogen receptor worked out at 0.078 µM. Besides, the Activity was determined as 112% in experiment [1], 185% in experiment [2] and 185% in experiment [3].

Consider `CCCCCCCCOc1ccc(C(CCC)(CCC)c2ccc(O)c(C)c2)cc1C`, for which the IC50 at Estrogen receptor was found to be 0.4 µM. The Activity in experiment [1], in experiment [2] and in experiment [3] was 105% each time.

As for `CCCCCCCCCCOc1ccc(C(CCC)(CCC)c2ccc(O)c(C)c2)cc1C`, the results for the Activity in experiment [1], in experiment [2] and in experiment [3] were 106%, 118% and 120%, respectively. Also, the inhibition entry in experiment [4] is “inactive”.

For `CCCCCCCCCCCCOc1ccc(C(CCC)(CCC)c2ccc(O)c(C)c2)cc1C`, the Activity came to 96% in experiment [1], 128% in experiment [2] and 111% in experiment [3]. Also, the inhibition result in experiment [4] was “inactive”. Also, the inhibition in experiment [5] was determined as 61%.

In turn, `CCCC(CCC)(c1ccc(O)c(C)c1)c1ccc(OCCN(C)C)c(C)c1` came in with an IC50 on Estrogen receptor of 0.313 µM. The Activity in experiment [1] was 100%; in experiment [2] it was 109%; in experiment [3], 115%.

The molecule `CCCCCCCCNCCOc1ccc(C(CCC)(CCC)c2ccc(O)c(C)c2)cc1C` registered an IC50 on Estrogen receptor of 0.0024 µM. Moreover, the Activity in experiment [1] is 69%; in experiment [2], 111%; in experiment [3], 112%.

In the case of `CCCCCCOc1ccc(C(CCC)(CCC)c2ccc(O)c(C)c2)cc1C`, the IC50 at Estrogen receptor was 0.168 µM. The Activity was determined as 86% in experiment [1], 89% in experiment [2] and 95% in experiment [3].

For `CCCC(CCC)(c1ccc(O)c(C)c1)c1ccc(O)c(C)c1`, the IC50 at Estrogen receptor came out at 0.0073 µM. Besides, the Activity in experiment [1] came out at 70%; in experiment [2], 80%; in experiment [3], 79%.

On to `CCCC(CCC)(c1ccc(O)c(C)c1)c1ccc(OCCN)c(C)c1`, for which the IC50 on Estrogen receptor amounted to 0.078 µM. The results for the Activity in experiment [1], in experiment [2] and in experiment [3] were 150%, 145% and 154%, respectively.

On Estrogen receptor, `CCCC(CCC)(c1ccc(O)c(C)c1)c1ccc(OCC)c(C)c1` gave an IC50 of 0.04 µM. For the same molecule, the values for the Activity in experiment [1], in experiment [2] and in experiment [3] were 87%, 95% and 96%, respectively.

On Estrogen receptor, `CCCCCCCCCCCCNCCOc1ccc(C(CCC)(CCC)c2ccc(O)c(C)c2)cc1C` yielded an IC50 of 0.0049 µM. Also, the Activity was 68% in experiment [1], 93% in experiment [2] and 83% in experiment [3].

Consider `CCCCCCCCCCCCCCCCNCCOc1ccc(C(CCC)(CCC)c2ccc(O)c(C)c2)cc1C`, for which the 50% inhibitory concentration (IC50) on Estrogen receptor was determined as 0.02 µM. Also, the figures for the Activity in experiment [1], in experiment [2] and in experiment [3] were 70%, 92% and 82%, respectively.

A word on the IC50: it is the midpoint of a concentration-inhibition curve. Usually inhibition stands for the relative decrease from the control value, in per cent.
